Experimental data collected from several papers.
Protocols differ between the studies behind these lines.
Target: Ephrin type-B receptor 1 (EPHB1, Homo sapiens, UniProt P54762)
Sequence (P54762 18-984, as in one of the studies): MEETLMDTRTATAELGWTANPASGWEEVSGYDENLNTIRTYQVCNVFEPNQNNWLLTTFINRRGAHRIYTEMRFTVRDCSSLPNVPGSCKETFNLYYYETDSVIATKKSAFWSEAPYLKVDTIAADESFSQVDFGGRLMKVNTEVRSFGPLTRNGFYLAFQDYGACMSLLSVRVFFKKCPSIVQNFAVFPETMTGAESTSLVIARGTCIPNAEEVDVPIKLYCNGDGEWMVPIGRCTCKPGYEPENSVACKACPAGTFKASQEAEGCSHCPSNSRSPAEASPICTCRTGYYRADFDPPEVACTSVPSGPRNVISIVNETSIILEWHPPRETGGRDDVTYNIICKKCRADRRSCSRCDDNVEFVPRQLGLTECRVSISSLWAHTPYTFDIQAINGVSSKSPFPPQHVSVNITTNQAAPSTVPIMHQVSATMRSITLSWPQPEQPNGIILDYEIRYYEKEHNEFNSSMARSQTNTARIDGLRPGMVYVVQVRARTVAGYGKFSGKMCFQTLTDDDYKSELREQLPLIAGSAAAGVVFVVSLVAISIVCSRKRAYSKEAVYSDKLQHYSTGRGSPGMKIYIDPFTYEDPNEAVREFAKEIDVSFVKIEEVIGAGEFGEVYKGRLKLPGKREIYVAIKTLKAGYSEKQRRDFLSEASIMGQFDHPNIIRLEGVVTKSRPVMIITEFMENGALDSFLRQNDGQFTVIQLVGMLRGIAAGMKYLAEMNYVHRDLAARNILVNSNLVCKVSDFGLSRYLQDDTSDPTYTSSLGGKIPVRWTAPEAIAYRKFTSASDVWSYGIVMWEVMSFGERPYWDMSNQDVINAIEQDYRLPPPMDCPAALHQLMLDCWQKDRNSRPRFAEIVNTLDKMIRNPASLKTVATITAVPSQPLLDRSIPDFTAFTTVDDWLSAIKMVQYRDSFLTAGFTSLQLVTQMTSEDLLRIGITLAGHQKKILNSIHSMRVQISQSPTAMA

`c1cnn2ncc(-c3ccnc(N4CCC45COC5)n3)c2c1` has a remaining binding of 100% (binding; 1 µM).
`O=C(O)c1cc(-c2ccc(C3CCNCC3)cc2)c2ccc(-c3ccc(C(F)(F)F)cc3)cc2c1` gave a remaining binding of 100% (cell-free assay; competition with immobilised ligand; 1 µM).
The remaining binding of `C=CC(=O)N1CCC(C(=O)NCC(=O)N2CCN(c3nc(-c4cnc(N)nc4C(F)F)nc(N4CCOCC4)n3)CC2)CC1` is reported as 100% (binding; competition with immobilised ligand; 1 µM).
`Cc1cc(NC(=O)c2cccc(S(F)(F)(F)(F)F)c2)cc(-n2ccn3nc(-c4cccnc4)cc23)c1` has a remaining binding of 100% (cell-free assay; competition with immobilised ligand; 1 µM).
With `O=C(NCCCN1CCOCC1)c1ccc(Nc2ncc(Cl)c(-c3ccc(Cl)s3)n2)cc1` the remaining binding was 58% (binding; competition with immobilised ligand; 1 µM).
`O=C(Nc1c[nH]nc1C(=O)NC1CCNCC1)c1cc(F)cc(F)c1` gave a remaining binding of 100% (binding; competition with immobilised ligand; 1 µM).
`O=C(NCCCN1CCOCC1)c1ccc(Nc2nccc(-c3cc4ccccc4s3)n2)cc1` gave a remaining binding of 77% (binding; competition with immobilised ligand; 1 µM).
With `Nc1cnc(N2CCc3cc(S(=O)(=O)Nc4c(F)cc(Cl)cc4F)cc(N4CCCC4=O)c32)nc1` the remaining binding was 92% (cell-free assay; competition with immobilised ligand; 1 µM).
For `CN(C)c1nccc(-c2cnn3ncccc23)n1`, the remaining binding was 100% (binding; 1 µM).
With `CN1CCN(c2cnc3c(C4CCN(C(=O)c5ccc(OC(F)(F)F)cc5N)CC4)ncnc3c2)CC1` the remaining binding was 100% (cell-free assay; competition with immobilised ligand; 1 µM).
For `C[C@H]1CCN(c2nccc(-c3cnn4ncccc34)n2)C1`, the remaining binding was 100% (binding; 1 µM).
With `c1cncc(-c2cccc(Nc3nccc(NC4CCCCC4)n3)c2)c1` the remaining binding was 81% (binding; competition with immobilised ligand; 10 µM).
With `COc1cnc(Nc2cccc(S(N)(=O)=O)c2)nc1N1CCN(c2ccccc2)CC1` the remaining binding was 97% (binding; competition with immobilised ligand; 1 µM).
`FC(F)(F)Oc1cccc(-c2cnc3ccc(-c4ccncc4)nn23)c1` has a remaining binding of 82% (cell-free assay; competition with immobilised ligand; 5 µM).
For `Cc1cnc(Nc2ccc(C(=O)N3CCC(N4CCCC4)CC3)cc2)nc1-c1cc2ccccc2s1`, the remaining binding was 4.4% (binding; competition with immobilised ligand; 1 µM).
`CNCc1ccccc1-c1csc([C@H](C)Nc2nc(C)nc3cc(OC)c(OC)cc23)c1` gave a remaining binding of 100% (cell-free assay; competition with immobilised ligand; 1 µM).
`N[C@H]1CCN(c2nccc(-c3cnn4ncccc34)n2)C1` has a remaining binding of 100% (binding; 1 µM).
The remaining binding of `N#CC1(c2ccccn2)CCN(Cc2cc(C(=O)N3CCCC3)c(=O)n3ccccc23)CC1` is reported as 91% (cell-free assay; competition with immobilised ligand; 1 µM).
For `CNC(=O)[C@@H]1CC[C@@H](n2c(-c3ccc4cnccc4c3)nc3ccc(C(=O)NCc4cccc(C(N)=O)c4)cc32)C1`, the remaining binding was 100% (binding; competition with immobilised ligand; 1 µM).
With `CC1CCCN1c1nccc(-c2cnn3ncccc23)n1` (centres unmarked) the remaining binding was 100% (binding; 1 µM).
